“Also recorded” adds a separate entry of the source.
Assays:
[1] = tested on: F1FO-ATP synthase (ATPase activity); assay: F1FO-ATPase activity assay; assay type: biochemical, rat; conditions: P888 (2μM) co-incubation with cTnI (2μg); n=3 independent experiments
Method in brief: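 Rat heart mitochondria (4 μg, solubilized) were captured on anti-ATP synthase antibody plates and co-incubated with recombinant human cTnI (2 μg) ± test peptide (2 μM). Absorbance was read over 120 min. Oligomycin served as negative control. n=3 independent experiments, each in 3–4 replicates; two-way ANOVA with Sidak correction.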

[2] = tested on: mitochondria of rat hearts after myocardial IR; assay: Rat in vivo LAD ligation IR: mitochondrial oxygen consumption after IR; conditions: 3mg/kg IP at reperfusion, 24 hours after reperfusion, n=15
[3] = biological target: cTnI binding to immune-captured ATP synthase (UniProt P19429+P31399); assay: Inhibition of cTnI binding to ATP synthase by ELISA; assay type: rat heart mitochondria; recombinant human cTnI; conditions: P888 2μM
Method in brief: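 ELISA on anti-ATP synthase antibody plates blocked with 2% BSA. Plates were co-incubated with solubilized rat heart mitochondria (4 μg) and recombinant human cTnI (2 μg) ± test peptide (2 μM). After washing, bound cTnI was detected with HRP anti-cTnI antibody (1:5000, 1 h), then TMB, stopped with 2N sulfuric acid; absorbance at 450 nm.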

Chain of cTnI binding to immune-captured ATP synthase (P19429 whole entry): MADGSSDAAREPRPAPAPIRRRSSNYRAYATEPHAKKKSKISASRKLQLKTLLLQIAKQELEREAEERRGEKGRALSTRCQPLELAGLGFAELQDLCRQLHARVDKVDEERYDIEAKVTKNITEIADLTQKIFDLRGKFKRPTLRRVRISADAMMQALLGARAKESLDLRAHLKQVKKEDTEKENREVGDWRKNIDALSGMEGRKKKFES
Chain of cTnI binding to immune-captured ATP synthase (P31399 2-161 limits assumed): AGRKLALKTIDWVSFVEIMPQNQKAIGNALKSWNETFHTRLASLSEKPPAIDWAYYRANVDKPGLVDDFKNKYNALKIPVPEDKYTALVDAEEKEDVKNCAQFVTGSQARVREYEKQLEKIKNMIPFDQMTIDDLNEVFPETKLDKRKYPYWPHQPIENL

**Q.** Which results are given for A2GRKLALKTI11 [P888]?
**A.** prevention of cTnI-induced increase in ATPase activity [1]: blocked the cTnI-induced increase in ATPase activity; also recorded: P888 co-incubation prevents this effect; also recorded: inhibited cTnI-induced increase in ATPase activity in vitro; mitochondrial respiration after IR [2]: no significant effect of P888 on mitochondrial function; inhibition of cTnI binding to the immune-captured ATP synthase ([3]; cTnI (2μg), n=3): ~ 78%; inhibition of cTnI binding to ATP synthase ([3]; n=3, result in words): binding is inhibited in the presence of P888; also recorded: inhibited cTnI binding to ATP synthase

Reference: publication PMC11700703 (Nature cardiovascular research, 2024)
